{"source": "ChEMBL document CHEMBL1151466", "about": "(Antimicrob Agents Chemother, 2008)", "key": {"[1]": {"assay": "Apparent clearance with respect to bioavailability in human with malaria", "type": "ADME, organism-based", "settings": "in vivo"}, "[2]": {"assay": "Volume of distribution at steady state with respect to bioavailability in Paua New Guinean children with uncomplicated malaria at 10 mg/kg daily for 3 days", "type": "ADME, organism-based", "settings": "human, in vivo, read-out: Vc/F", "method_in_brief": "(§1)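 Children aged 5–10 y with uncomplicated malaria took oral CQ at 10 mg base/kg daily at 0, 24 and 48 h, with single-dose SP given alongside the first dose, without fasting. Heparin plasma was sampled serially to day 42, stored at −80°C, extracted with t-butyl methyl ether, and measured by HPLC-UV at 340 nm. Two-compartment model fitting used 1/y2 weighting.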"}, "[3]": {"assay": "AUC (0 to 42 days) in Paua New Guinean children with uncomplicated malaria at 10 mg/kg daily for 3 days", "type": "ADME, organism-based", "set-up": "time < 1008 hr, dose 10 mg/kg", "settings": "human, plasma", "method_in_brief": "as §1"}, "Homo sapiens [4]": {"test_system": "Homo sapiens", "assay": "Tlag in Paua New Guinean children with uncomplicated malaria at 10 mg/kg daily for 3 days", "type": "ADME, organism-based", "set-up": "dose 10 mg/kg", "settings": "in vivo, 72 h", "method_in_brief": "as §1"}, "[5]": {"assay": "Apparent clearance with respect to bioavailability in human", "type": "ADME, organism-based", "settings": "in vivo"}, "Homo sapiens [6]": {"test_system": "Homo sapiens", "assay": "AUC (0 to infinity) in Paua New Guinean children with uncomplicated malaria at 10 mg/kg daily for 3 days", "type": "ADME, organism-based, Plasma", "set-up": "time infinity, dose 10 mg/kg", "settings": "in vivo, 72 h", "method_in_brief": "as §1"}, "[7]": {"assay": "Elimination half life in Paua New Guinean children with uncomplicated malaria at 10 mg/kg daily for 3 days", "type": "ADME, organism-based", "set-up": "dose 10 mg/kg", "settings": "human, in vivo, read-out: beta t1/2 (converted)", "method_in_brief": "as §1"}, "Plasmodium falciparum [8]": {"test_system": "Plasmodium falciparum", "assay": "Antiplasmodial activity against chloroquine-resistant Plasmodium falciparum", "type": "functional, organism-based"}, "Plasmodium falciparum [9]": {"test_system": "Plasmodium falciparum", "assay": "Antiplasmodial activity against chloroquine-sensitive Plasmodium falciparum", "type": "functional, organism-based"}, "[10]": {"assay": "Elimination half life in Paua New Guinean children with uncomplicated malaria", "type": "ADME, organism-based", "settings": "human, in vivo; read-out: beta t1/2 (converted)"}, "[11]": {"assay": "AUC (0 to 42 days) in Paua New Guinean children with uncomplicated malaria", "type": "ADME, organism-based", "set-up": "time < 1008 hr", "settings": "human, plasma"}, "[12]": {"assay": "AUC (0 to infinity) in Paua New Guinean children with uncomplicated malaria", "type": "ADME, organism-based", "set-up": "time infinity", "settings": "human, plasma"}, "[13]": {"assay": "AUC (0 to 42 days) in Paua New Guinean children with uncomplicated malaria at 20 mg/kg daily for 3 days", "type": "ADME, organism-based", "set-up": "time < 1008 hr, dose 20 mg/kg", "settings": "human, plasma", "method_in_brief": "(§2)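 Children aged 5–10 y with uncomplicated malaria were given oral DHA-PQ at PQ phosphate 20 mg/kg (11.5 mg base/kg) daily at 0, 24 and 48 h, swallowed with water, without fasting. Sampling was serial to day 42. Heparin plasma was stored at −80°C, extracted with hexane-isoamyl alcohol, and assayed by HPLC with UV detection at 340 nm. Parameters came from a two-compartment model with 1/y2 weighting.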"}, "[14]": {"assay": "Elimination half life in Paua New Guinean children with uncomplicated malaria at 20 mg/kg daily for 3 days", "type": "ADME, organism-based", "set-up": "dose 20 mg/kg", "settings": "human, in vivo, read-out: beta t1/2 (converted)", "method_in_brief": "as §2"}, "Homo sapiens [15]": {"test_system": "Homo sapiens", "assay": "Tlag in Paua New Guinean children with uncomplicated malaria at 20 mg/kg daily for 3 days", "type": "ADME, organism-based", "set-up": "dose 20 mg/kg", "settings": "in vivo, 72 h", "method_in_brief": "as §2"}, "[16]": {"assay": "Apparent clearance with respect to bioavailability in Paua New Guinean children with uncomplicated malaria at 20 mg/kg daily for 3 days", "type": "ADME, organism-based", "settings": "human, in vivo", "method_in_brief": "as §2"}, "[17]": {"assay": "Elimination half life in Cambodian children with malaria", "type": "ADME, organism-based", "settings": "human, in vivo; read-out: beta t1/2 (converted)"}, "Homo sapiens [18]": {"species": "Homo sapiens", "assay": "Volume of distribution at steady state with respect to bioavailability in human after fat meal using non-compartmental analysis", "type": "ADME, organism-based", "settings": "in vivo"}, "[19]": {"assay": "AUC (0 to infinity) in Paua New Guinean children with uncomplicated malaria at 20 mg/kg daily for 3 days", "type": "ADME, organism-based", "set-up": "time infinity, dose 20 mg/kg", "settings": "human, plasma", "method_in_brief": "as §2"}, "[20]": {"assay": "Apparent clearance with respect to bioavailability in human after fat meal using non-compartmental analysis", "type": "ADME, organism-based", "settings": "in vivo"}, "[21]": {"assay": "Volume of distribution at steady state with respect to bioavailability in Vietnamese human", "type": "ADME, organism-based", "settings": "in vivo, read-out: Vc/F"}, "[22]": {"assay": "Apparent clearance with respect to bioavailability in Vietnamese human", "type": "ADME, organism-based", "settings": "in vivo"}, "[23]": {"assay": "Volume of distribution at steady state with respect to bioavailability in Paua New Guinean children with uncomplicated malaria at 20 mg/kg daily for 3 days", "type": "ADME, organism-based", "settings": "human, in vivo, read-out: Vc/F", "method_in_brief": "as §2"}, "[24]": {"assay": "Apparent clearance with respect to bioavailability in human after fasting using non-compartmental analysis", "type": "ADME, organism-based", "settings": "in vivo"}, "[25]": {"assay": "Volume of distribution at steady state with respect to bioavailability in Cambodian children with malaria", "type": "ADME, organism-based", "settings": "human, in vivo; read-out: Vc/F"}}, "data": [{"smiles": "CCN(CC)CCCC(C)Nc1ccnc2cc(Cl)ccc12", "note": "(configuration not stated) [CHLOROQUINE]", "values": [{"measurement": "CL/F", "setting": "[1]", "value": 2.17, "unit": "mL/min/kg"}, {"measurement": "Vd/F", "setting": "[2]", "value": 154, "unit": "L/kg"}, {"measurement": "AUC at 1008 h", "setting": "[3]", "value": 117, "unit": "µM·h"}, {"measurement": "Tlag", "setting": "Homo sapiens [4]", "value": 0.55, "unit": "h"}, {"measurement": "CL/F", "setting": "[5]", "value": 2.17, "unit": "mL/min/kg"}, {"measurement": "AUC", "setting": "Homo sapiens [6]", "value": 122.5, "unit": "µM·h"}, {"measurement": "half-life", "setting": "[7]", "value": 9.71, "unit": "days"}]}, {"smiles": "CCNCCCC(C)Nc1ccnc2cc(Cl)ccc12", "note": "(configuration not stated) [DESETHYLCHLOROQUINE]", "values": [{"measurement": "IC50", "setting": "Plasmodium falciparum [8]", "value": 0.0374, "unit": "µM"}, {"measurement": "IC50", "setting": "Plasmodium falciparum [9]", "value": 0.0178, "unit": "µM"}, {"measurement": "half-life", "setting": "[10]", "value": 12.1, "unit": "days"}, {"measurement": "AUC(0-t) at 1008 h", "setting": "[11]", "value": 83.6, "unit": "µM·h"}, {"measurement": "AUC(0-inf)", "setting": "[12]", "value": 98.5, "unit": "µM·h"}]}, {"smiles": "Clc1ccc2c(N3CCN(CCCN4CCN(c5ccnc6cc(Cl)ccc56)CC4)CC3)ccnc2c1", "note": "[PIPERAQUINE]", "values": [{"measurement": "AUC at 1008 h", "setting": "[13]", "value": 76.4, "unit": "µM·h"}, {"measurement": "IC50", "setting": "Plasmodium falciparum [8]", "value": 0.0407, "unit": "µM"}, {"measurement": "IC50", "setting": "Plasmodium falciparum [9]", "value": 0.0355, "unit": "µM"}, {"measurement": "half-life", "setting": "[14]", "value": 17.2, "unit": "days"}, {"measurement": "Tlag", "setting": "Homo sapiens [15]", "value": 0.89, "unit": "h"}, {"measurement": "CL/F", "setting": "[16]", "value": 14.2, "unit": "mL/min/kg"}, {"measurement": "half-life", "setting": "[17]", "value": 13.5, "unit": "days"}, {"measurement": "Vc/F", "setting": "Homo sapiens [18]", "value": 365, "unit": "L/kg"}, {"measurement": "AUC(0-inf)", "setting": "[19]", "value": 87.4, "unit": "µM·h"}, {"measurement": "CL/F", "setting": "[20]", "value": 10, "unit": "mL/min/kg"}, {"measurement": "Vd/F", "setting": "[21]", "value": 103, "unit": "L/kg"}, {"measurement": "CL/F", "setting": "[22]", "value": 16.2, "unit": "mL/min/kg"}, {"measurement": "Vd/F", "setting": "[23]", "value": 431, "unit": "L/kg"}, {"measurement": "CL/F", "setting": "[24]", "value": 19, "unit": "mL/min/kg"}, {"measurement": "Vd/F", "setting": "[25]", "value": 614, "unit": "L/kg"}]}]}
